Results taken from ChEMBL document CHEMBL5653631, “A Potent and Selective ULK1 Inhibitor Suppresses Autophagy and Sensitizes Cancer Cells to Nutrient Stress” (iScience, 2018).
Values belong to the compound of their own block, whether it stands above or below them.

Assays:
[1] = molecular target: Serine/threonine-protein kinase MARK1 (Homo sapiens) (UniProt Q9P0L2); assay: Inhibition of human recombinant MARK1 at 500 nM in presence of ATP by radiometric assay relative to control
[2] = molecular target: T1, Inhibitor of nuclear factor kappa-B kinase subunit alpha (Homo sapiens) (UniProt O15111); assay: Inhibition of human recombinant IKKa at 40 nM in presence of ATP by radiometric assay relative to control
T1 sequence (whole entry): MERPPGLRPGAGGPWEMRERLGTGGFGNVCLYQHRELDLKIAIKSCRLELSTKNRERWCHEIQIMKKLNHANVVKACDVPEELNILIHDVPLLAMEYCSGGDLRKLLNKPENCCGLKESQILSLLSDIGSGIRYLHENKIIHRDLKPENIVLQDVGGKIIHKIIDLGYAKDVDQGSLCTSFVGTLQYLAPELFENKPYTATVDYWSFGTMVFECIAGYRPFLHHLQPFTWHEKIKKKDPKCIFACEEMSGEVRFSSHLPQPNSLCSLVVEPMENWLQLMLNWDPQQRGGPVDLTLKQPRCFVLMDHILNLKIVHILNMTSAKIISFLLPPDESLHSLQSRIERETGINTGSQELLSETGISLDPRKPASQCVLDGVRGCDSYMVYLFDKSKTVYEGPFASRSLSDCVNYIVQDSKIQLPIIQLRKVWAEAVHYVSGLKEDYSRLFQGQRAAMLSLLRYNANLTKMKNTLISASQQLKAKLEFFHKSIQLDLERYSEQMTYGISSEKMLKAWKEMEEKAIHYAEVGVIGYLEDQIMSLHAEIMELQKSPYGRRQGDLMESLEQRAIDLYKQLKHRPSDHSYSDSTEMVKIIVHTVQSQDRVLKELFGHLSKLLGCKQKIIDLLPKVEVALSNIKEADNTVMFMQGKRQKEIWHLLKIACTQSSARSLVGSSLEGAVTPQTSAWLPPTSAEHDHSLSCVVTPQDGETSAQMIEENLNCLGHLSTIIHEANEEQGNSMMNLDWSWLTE

[3] = molecular target: Receptor-interacting serine/threonine-protein kinase 2 (Homo sapiens) (UniProt O43353); assay: Inhibition of human recombinant RIPK2 at 40 nM in presence of ATP by radiometric assay relative to control
[4] = molecular target: Serine/threonine-protein kinase WNK2 (Homo sapiens) (UniProt Q9Y3S1); assay: Inhibition of human recombinant Wnk2 at 40 nM in presence of ATP by radiometric assay relative to control
[5] = molecular target: ALK tyrosine kinase receptor (Homo sapiens) (UniProt Q9UM73); assay: Inhibition of human recombinant ALK at 40 nM related to control ULK1
How it was run: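 Radiometric activity assays in a panel of 327 human recombinant kinases, each run in duplicate at one inhibitor concentration. Activity remaining is expressed as percent of vehicle control, and percent inhibition is calculated as 100% minus percent activity remaining.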

[6] = molecular target: Serine/threonine-protein kinase SIK2 (Homo sapiens) (UniProt Q9H0K1); assay: Inhibition of human recombinant QIK at 40 nM related to control ULK1
[7] = molecular target: BDNF/NT-3 growth factors receptor (Homo sapiens) (UniProt Q16620); assay: Inhibition of human recombinant TRKB at 40 nM related to control ULK1
[8] = molecular target: Serine/threonine-protein kinase PAK 1 (Homo sapiens) (UniProt Q13153); assay: Inhibition of human recombinant PAK1 at 40 nM related to control ULK1
[9] = molecular target: T2, Ephrin type-B receptor 1 (Homo sapiens) (UniProt P54762); assay: Inhibition of human recombinant EphB1 at 15 nM in presence of ATP by radiometric assay relative to control
T2 sequence (whole entry): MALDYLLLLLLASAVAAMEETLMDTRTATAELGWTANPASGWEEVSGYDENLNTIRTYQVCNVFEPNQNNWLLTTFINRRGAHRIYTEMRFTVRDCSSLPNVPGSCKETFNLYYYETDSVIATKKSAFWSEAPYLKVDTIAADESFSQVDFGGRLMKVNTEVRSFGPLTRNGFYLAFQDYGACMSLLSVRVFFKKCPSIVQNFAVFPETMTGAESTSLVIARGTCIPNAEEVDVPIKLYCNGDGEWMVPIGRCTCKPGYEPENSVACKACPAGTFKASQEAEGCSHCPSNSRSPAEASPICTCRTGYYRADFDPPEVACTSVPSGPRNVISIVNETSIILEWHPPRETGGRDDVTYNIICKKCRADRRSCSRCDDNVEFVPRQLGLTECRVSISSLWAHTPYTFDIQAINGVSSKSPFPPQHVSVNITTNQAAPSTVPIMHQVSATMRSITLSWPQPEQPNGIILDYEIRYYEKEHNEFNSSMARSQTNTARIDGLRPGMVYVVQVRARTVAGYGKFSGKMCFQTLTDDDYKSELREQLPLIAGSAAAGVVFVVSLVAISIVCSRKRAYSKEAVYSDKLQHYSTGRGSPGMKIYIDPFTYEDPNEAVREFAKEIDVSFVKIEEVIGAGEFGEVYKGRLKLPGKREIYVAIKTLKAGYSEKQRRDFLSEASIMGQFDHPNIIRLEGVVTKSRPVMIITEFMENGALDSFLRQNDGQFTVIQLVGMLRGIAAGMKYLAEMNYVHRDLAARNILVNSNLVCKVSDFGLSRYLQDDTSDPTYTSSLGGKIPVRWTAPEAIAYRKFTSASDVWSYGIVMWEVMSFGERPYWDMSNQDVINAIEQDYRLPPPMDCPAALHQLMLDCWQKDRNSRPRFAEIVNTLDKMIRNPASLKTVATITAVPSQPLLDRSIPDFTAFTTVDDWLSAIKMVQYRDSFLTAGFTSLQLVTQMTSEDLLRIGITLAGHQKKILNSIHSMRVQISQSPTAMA

[10] = molecular target: Ephrin type-A receptor 7 (Homo sapiens) (UniProt Q15375); assay: Inhibition of human recombinant EphA7 at 15 nM related to control ULK1
[11] = molecular target: Myosin light chain kinase 2, skeletal/cardiac muscle (Homo sapiens) (UniProt Q9H1R3); assay: Inhibition of human recombinant skMLCK at 15 nM related to control ULK1
[12] = molecular target: T3, Testis-specific serine/threonine-protein kinase 2 (Homo sapiens) (UniProt Q96PF2); assay: Inhibition of human recombinant TSSK2 at 15 nM related to control ULK1
T3 sequence (whole entry): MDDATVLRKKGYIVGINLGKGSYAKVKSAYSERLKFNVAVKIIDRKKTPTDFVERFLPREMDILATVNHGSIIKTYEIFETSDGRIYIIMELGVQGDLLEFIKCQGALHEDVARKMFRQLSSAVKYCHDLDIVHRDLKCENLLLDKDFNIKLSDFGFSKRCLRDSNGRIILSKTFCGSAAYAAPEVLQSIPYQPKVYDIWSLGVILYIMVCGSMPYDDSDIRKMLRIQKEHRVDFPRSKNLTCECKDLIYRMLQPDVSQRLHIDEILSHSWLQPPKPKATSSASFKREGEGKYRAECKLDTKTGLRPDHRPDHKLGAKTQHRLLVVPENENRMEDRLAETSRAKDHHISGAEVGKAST

Chain of Serine/threonine-protein kinase SIK2 (Homo sapiens) (Q9H0K1 whole entry, looked up): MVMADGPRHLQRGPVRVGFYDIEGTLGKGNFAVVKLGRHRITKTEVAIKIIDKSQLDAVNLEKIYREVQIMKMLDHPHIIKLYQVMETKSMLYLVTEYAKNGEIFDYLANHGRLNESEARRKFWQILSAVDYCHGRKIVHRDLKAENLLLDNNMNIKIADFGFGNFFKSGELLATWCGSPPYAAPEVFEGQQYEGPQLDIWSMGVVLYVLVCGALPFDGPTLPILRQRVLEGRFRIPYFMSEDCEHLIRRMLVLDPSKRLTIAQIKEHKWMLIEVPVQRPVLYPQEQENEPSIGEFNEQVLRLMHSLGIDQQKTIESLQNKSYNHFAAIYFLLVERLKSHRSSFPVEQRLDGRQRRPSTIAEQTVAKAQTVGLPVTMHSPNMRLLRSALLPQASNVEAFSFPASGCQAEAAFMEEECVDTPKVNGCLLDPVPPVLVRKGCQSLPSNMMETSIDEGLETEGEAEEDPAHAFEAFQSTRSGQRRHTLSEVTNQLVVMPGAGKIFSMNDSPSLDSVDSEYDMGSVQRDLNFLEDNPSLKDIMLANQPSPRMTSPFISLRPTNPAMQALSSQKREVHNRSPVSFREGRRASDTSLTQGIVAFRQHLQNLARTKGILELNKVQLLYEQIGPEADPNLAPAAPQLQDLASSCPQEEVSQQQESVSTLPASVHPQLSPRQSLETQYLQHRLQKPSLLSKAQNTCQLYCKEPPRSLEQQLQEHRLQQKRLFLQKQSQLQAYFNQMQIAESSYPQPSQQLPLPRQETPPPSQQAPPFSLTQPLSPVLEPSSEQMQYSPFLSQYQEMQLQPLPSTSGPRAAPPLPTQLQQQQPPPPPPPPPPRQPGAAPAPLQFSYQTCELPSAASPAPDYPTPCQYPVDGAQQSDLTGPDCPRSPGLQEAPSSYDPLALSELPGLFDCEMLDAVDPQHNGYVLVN
Chain of Serine/threonine-protein kinase MARK1 (Homo sapiens) (Q9P0L2 whole entry, looked up): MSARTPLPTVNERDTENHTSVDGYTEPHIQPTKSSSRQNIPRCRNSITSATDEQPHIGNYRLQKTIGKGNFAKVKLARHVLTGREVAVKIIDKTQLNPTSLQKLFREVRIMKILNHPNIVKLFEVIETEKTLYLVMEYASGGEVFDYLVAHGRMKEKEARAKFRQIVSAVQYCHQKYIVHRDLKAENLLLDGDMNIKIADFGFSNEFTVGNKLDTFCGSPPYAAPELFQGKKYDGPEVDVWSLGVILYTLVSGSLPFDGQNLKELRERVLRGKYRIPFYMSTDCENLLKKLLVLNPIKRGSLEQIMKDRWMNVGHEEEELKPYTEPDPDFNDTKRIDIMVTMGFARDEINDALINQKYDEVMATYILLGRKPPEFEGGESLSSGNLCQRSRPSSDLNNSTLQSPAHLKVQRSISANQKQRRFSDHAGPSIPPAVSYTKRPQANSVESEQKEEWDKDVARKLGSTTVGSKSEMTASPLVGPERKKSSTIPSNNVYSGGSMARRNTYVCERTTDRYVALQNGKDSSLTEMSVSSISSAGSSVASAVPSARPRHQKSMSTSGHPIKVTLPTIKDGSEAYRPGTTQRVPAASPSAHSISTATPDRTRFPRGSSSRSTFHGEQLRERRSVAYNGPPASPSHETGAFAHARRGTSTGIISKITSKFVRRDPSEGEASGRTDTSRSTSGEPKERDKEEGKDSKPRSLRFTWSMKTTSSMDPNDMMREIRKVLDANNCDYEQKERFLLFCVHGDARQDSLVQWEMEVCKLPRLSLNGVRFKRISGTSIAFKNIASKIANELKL
Chain of Serine/threonine-protein kinase WNK2 (Homo sapiens) (Q9Y3S1 whole entry): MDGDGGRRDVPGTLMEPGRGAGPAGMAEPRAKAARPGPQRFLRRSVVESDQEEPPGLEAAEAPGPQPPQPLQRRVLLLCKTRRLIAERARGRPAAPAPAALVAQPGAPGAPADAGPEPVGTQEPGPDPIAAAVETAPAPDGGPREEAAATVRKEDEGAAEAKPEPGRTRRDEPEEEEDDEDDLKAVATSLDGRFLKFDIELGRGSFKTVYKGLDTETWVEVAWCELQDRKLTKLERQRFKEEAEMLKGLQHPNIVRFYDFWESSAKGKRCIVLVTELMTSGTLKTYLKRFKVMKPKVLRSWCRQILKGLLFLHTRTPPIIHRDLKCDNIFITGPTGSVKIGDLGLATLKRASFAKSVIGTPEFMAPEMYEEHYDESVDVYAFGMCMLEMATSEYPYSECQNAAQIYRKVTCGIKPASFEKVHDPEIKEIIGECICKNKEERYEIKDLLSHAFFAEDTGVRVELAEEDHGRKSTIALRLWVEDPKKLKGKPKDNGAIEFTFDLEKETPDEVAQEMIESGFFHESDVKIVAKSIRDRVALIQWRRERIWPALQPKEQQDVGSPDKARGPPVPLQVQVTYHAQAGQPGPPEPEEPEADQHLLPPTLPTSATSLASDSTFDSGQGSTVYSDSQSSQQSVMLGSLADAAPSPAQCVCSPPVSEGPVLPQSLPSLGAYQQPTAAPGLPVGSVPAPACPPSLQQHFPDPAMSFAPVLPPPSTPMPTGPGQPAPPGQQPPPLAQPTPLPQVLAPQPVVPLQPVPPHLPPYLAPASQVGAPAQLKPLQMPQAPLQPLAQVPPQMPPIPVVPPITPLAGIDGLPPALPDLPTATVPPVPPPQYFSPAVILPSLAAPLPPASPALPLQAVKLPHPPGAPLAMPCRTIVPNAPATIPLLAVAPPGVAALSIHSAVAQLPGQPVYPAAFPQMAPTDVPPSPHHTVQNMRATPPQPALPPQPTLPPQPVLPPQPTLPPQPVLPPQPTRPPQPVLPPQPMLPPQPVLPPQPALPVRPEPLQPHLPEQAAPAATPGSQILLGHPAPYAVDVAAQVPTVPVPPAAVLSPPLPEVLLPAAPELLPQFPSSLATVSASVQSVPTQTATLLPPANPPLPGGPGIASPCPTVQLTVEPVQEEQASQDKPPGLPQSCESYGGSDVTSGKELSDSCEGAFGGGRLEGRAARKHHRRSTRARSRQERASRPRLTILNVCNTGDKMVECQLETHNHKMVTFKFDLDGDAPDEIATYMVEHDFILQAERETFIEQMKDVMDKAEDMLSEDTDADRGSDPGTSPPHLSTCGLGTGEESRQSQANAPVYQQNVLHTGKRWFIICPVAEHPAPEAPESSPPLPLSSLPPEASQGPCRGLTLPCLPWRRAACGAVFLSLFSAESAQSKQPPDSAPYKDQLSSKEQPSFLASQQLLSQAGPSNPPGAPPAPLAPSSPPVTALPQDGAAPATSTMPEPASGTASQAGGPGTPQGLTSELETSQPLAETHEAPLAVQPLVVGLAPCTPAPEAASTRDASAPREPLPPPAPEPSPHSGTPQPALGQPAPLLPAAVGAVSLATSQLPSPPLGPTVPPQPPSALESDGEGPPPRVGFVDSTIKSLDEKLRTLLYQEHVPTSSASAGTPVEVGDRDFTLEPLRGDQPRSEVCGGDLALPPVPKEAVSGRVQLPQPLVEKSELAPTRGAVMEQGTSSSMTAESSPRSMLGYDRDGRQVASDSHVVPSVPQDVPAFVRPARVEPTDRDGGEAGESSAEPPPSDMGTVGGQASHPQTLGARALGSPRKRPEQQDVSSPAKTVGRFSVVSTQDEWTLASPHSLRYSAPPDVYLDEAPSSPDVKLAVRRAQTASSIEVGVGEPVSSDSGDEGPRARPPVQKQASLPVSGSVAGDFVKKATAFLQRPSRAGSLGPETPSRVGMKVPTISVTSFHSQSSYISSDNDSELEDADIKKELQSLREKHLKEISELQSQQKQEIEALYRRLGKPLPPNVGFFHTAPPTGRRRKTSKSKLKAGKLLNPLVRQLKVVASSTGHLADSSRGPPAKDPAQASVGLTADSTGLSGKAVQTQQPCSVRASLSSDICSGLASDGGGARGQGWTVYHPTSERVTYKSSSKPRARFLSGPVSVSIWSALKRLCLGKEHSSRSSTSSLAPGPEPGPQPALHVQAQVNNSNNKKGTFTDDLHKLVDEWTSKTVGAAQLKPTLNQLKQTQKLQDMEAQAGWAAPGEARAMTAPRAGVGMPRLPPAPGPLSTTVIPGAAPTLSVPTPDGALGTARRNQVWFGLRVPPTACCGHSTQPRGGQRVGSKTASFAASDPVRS
Chain of Ephrin type-A receptor 7 (Homo sapiens) (Q15375 28-998 limits assumed): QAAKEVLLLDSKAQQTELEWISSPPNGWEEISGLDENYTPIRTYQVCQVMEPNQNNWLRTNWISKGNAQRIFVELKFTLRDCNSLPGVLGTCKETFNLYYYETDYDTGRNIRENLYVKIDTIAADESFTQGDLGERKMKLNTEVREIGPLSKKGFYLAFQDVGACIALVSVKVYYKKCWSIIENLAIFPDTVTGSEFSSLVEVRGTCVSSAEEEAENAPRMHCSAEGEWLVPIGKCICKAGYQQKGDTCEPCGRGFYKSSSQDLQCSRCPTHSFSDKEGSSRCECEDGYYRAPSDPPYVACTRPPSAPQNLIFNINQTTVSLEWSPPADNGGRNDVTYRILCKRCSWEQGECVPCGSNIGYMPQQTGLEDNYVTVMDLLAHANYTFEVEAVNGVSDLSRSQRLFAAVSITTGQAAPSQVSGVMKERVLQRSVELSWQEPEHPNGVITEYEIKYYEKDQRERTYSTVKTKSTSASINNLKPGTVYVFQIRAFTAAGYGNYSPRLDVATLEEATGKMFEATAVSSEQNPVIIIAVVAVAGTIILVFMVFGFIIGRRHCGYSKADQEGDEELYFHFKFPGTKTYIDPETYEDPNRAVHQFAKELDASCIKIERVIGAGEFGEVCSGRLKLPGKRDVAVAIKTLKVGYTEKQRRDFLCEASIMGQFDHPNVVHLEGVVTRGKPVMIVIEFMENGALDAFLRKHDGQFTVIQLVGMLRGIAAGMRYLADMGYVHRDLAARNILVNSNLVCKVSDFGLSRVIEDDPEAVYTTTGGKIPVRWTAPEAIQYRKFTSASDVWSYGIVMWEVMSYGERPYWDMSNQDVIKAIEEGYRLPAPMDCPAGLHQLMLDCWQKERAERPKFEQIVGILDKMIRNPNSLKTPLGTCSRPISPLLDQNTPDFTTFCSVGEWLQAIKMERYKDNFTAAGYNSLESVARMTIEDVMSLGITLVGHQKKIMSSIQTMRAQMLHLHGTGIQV

inhibition [1]: 54%
Structure (SMILES): CNC(=O)c1ccccc1Oc1nc(Nc2cc(OC)c(OC)c(OC)c2)ncc1Br

inhibition [2]: 0%
inhibition [3]: 30%
inhibition [4]: 3%
fold change (FC) [5]: 0
fold change (FC) [6]: 0.74
fold change (FC) [7]: 0.26
fold change (FC) [8]: 0
Structure (SMILES): O=C(N[C@@H](C1CC1)C(F)(F)F)c1cc(-c2cnn3cc(-c4ccc(F)cc4)cnc23)cs1

inhibition [9]: 12%
fold change (FC) [10]: 0
fold change (FC) [11]: 0.13
fold change (FC) [12]: 0.01
Structure (SMILES): CC(C)[C@H](NC(=O)c1cc(-c2cnn3cc(-c4ccc(OCCN5CCCCC5)cc4)cnc23)cs1)C(F)(F)F
